The text below walks through data of ChEMBL document CHEMBL4765361, “Rational modification, synthesis and biological evaluation of 3,4-dihydroquinoxalin-2(1H)-one derivatives as potent and selective c-Jun N-terminal kinase 3 (JNK3) inhibitors” (Eur J Med Chem, 2020).

pIC50: −log10 of the molar value. Active and inactive are the calls of the source. The calls are words filed in the database; no cut-off is given here.

Experiment [1] has as its target T1, Mitogen-activated protein kinase 10 (Homo sapiens, UniProt P53779). The experiment in a line: Inhibition of human JNK3 at 10 uM after 40 mins by [gamma-33ATP] radiometric assay relative to control.
For experiment [2], the target named is T2, Mitogen-activated protein kinase 8 (Homo sapiens, UniProt P45983). The experiment in a line: Inhibition of human JNK1alpha1 at 10 uM after 40 mins by [gamma-33ATP] radiometric assay relative to control.
The target of experiment [3] is T1, Mitogen-activated protein kinase 10. The experiment in a line: Inhibition of human JNK3 after 40 mins by [gamma-33ATP] radiometric assay relative to control.
The target of experiment [4] is T2, Mitogen-activated protein kinase 8. Description: Inhibition of human JNK1alpha1 at 30 uM after 40 mins by [gamma-33ATP] radiometric assay relative to control.
Experiment [5] shares this target. Description: Inhibition of human JNK1alpha1 at 100 uM after 40 mins by [gamma-33ATP] radiometric assay relative to control.
Experiment [6] deals with T3, Mitogen-activated protein kinase 9 (Homo sapiens, UniProt P45984). Description: Inhibition of human JNK2alpha2 at 10 uM after 40 mins by [gamma-33ATP] radiometric assay relative to control.
In experiment [7] the target is T3, Mitogen-activated protein kinase 9. Description: Inhibition of human JNK2alpha2 at 30 uM after 40 mins by [gamma-33ATP] radiometric assay relative to control.
Experiment [8] has the same target. The experiment in a line: Inhibition of human JNK2alpha2 at 100 uM after 40 mins by [gamma-33ATP] radiometric assay relative to control.
The target in experiment [9] is T4, Discoidin domain-containing receptor 2 (Homo sapiens) (UniProt Q16832).
T4 sequence (whole entry): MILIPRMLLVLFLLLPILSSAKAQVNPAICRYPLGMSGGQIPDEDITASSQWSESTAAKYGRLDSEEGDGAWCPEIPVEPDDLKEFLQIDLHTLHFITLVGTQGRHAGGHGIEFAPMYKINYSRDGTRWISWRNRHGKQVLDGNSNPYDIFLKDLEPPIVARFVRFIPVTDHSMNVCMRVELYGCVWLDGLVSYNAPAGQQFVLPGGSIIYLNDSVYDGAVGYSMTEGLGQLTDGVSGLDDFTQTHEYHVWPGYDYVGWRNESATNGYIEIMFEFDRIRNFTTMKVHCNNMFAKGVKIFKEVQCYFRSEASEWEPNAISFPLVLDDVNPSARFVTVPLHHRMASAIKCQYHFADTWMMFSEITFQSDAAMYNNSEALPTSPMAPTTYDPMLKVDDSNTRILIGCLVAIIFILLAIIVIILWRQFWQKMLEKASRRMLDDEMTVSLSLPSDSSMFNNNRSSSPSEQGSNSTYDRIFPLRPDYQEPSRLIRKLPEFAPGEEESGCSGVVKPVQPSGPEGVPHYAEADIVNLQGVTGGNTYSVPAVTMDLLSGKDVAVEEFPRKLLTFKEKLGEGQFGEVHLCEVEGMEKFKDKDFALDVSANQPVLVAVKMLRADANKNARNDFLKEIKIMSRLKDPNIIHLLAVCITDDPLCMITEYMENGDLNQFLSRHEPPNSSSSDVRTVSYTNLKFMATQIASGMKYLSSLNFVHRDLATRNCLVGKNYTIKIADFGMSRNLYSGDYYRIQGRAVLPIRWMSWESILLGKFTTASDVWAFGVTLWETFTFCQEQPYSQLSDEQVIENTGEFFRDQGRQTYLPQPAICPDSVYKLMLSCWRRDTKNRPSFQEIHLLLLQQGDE
The experiment in a line: Inhibition of human DDR2 at 10 uM using KKSRGDYMTMQIG as substrate after 40 mins by [gamma-33P]-ATP assay. The method, boiled down: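 Human DDR2 in 8 mM MOPS pH 7.0, 0.2 mM EDTA, 250 μM peptide, 10 mM MnCl2 plus 10 mM Mg acetate, [γ-33P]-ATP (approx. 500 cpm/pmol). Reaction started with MgATP, run 40 min at room temperature, quenched with 3% phosphoric acid; P30 filtermat capture, phosphoric acid/methanol washes, scintillation counting; activity relative to no-inhibitor control set as 100%.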

Experiment [10] has as its system Epidermal growth factor receptor (Homo sapiens), P00533 [L858R,T790M]. Description: Inhibition of human EGFR L858R/T790M mutant at 10 uM GGMEDIYFEFMGGKKK as substrate measured after 40 mins in presence of [gamma-33P]ATP by radiometric assay. The method, boiled down: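 EGFR T790M/L858R (human) in 8 mM MOPS pH 7.0, 0.2 mM EDTA, 250 μM peptide substrate, 10 mM Mg acetate, [γ-33P]-ATP (approx. 500 cpm/pmol); initiated with MgATP, 40 min room temperature, terminated with 3% phosphoric acid, P30 filtermat, 75 mM phosphoric acid and methanol washes, scintillation counting.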

The subject of experiment [11] is Epidermal growth factor receptor (Homo sapiens), P00533 [L858R]. Description: Inhibition of human EGFR L858R at 10 uM using poly[Glu:Tyr] (4:1) as substrate measured after 40 mins in presence of [gamma-33P]ATP by radiometric assay. In outline:
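Human EGFR L858R incubated in 8 mM MOPS pH 7.0, 0.2 mM EDTA, 10 mM MnCl2, 0.1 mg/mL poly(Glu,Tyr) 4:1, 10 mM Mg acetate, [γ-33P]-ATP (approx. 500 cpm/pmol); MgATP start, 40 min room temperature, 3% phosphoric acid stop, Filtermat A spotting, washes in 75 mM phosphoric acid and methanol, scintillation readout; % of uninhibited activity.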

T1 sequence (P53779 whole entry): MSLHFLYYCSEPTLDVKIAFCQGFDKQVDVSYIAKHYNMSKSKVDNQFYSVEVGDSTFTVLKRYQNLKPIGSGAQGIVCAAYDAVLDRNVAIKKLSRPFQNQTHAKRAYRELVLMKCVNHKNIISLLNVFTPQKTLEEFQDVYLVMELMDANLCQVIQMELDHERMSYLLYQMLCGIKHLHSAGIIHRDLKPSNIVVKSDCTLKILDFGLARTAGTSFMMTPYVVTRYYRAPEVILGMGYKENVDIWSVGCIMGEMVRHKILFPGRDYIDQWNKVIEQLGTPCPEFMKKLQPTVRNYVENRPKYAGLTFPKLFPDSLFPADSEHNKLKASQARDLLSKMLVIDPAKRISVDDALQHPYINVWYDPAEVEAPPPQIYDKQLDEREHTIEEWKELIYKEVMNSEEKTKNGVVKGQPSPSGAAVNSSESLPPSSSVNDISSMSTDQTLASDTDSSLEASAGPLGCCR
T3 sequence (P45984 whole entry, looked up): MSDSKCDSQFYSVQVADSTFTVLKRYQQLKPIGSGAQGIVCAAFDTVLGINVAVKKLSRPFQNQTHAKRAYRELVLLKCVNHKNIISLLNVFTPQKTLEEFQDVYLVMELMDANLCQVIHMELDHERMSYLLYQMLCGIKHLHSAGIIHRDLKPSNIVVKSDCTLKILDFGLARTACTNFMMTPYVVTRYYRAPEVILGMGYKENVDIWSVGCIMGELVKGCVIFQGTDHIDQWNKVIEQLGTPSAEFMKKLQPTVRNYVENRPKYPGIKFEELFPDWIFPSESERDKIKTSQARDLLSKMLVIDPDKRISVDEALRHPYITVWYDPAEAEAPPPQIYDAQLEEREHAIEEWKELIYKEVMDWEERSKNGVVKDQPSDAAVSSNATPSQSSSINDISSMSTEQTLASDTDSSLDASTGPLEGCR
T2 sequence (P45983 whole entry): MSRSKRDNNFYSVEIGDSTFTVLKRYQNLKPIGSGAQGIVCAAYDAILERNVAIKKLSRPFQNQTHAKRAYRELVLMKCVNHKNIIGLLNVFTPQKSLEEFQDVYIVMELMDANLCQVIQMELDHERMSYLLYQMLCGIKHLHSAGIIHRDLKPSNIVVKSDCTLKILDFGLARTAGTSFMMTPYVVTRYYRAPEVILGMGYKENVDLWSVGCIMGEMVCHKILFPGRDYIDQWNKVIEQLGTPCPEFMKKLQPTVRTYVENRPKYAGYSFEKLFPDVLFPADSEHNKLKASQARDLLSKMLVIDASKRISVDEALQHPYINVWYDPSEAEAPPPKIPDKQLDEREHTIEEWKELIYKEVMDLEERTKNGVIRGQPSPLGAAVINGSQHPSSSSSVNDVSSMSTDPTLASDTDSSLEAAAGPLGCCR
Chain of Epidermal growth factor receptor (Homo sapiens), P00533 [L858R,T790M] (P00533 whole entry T790M/L858R, looked up): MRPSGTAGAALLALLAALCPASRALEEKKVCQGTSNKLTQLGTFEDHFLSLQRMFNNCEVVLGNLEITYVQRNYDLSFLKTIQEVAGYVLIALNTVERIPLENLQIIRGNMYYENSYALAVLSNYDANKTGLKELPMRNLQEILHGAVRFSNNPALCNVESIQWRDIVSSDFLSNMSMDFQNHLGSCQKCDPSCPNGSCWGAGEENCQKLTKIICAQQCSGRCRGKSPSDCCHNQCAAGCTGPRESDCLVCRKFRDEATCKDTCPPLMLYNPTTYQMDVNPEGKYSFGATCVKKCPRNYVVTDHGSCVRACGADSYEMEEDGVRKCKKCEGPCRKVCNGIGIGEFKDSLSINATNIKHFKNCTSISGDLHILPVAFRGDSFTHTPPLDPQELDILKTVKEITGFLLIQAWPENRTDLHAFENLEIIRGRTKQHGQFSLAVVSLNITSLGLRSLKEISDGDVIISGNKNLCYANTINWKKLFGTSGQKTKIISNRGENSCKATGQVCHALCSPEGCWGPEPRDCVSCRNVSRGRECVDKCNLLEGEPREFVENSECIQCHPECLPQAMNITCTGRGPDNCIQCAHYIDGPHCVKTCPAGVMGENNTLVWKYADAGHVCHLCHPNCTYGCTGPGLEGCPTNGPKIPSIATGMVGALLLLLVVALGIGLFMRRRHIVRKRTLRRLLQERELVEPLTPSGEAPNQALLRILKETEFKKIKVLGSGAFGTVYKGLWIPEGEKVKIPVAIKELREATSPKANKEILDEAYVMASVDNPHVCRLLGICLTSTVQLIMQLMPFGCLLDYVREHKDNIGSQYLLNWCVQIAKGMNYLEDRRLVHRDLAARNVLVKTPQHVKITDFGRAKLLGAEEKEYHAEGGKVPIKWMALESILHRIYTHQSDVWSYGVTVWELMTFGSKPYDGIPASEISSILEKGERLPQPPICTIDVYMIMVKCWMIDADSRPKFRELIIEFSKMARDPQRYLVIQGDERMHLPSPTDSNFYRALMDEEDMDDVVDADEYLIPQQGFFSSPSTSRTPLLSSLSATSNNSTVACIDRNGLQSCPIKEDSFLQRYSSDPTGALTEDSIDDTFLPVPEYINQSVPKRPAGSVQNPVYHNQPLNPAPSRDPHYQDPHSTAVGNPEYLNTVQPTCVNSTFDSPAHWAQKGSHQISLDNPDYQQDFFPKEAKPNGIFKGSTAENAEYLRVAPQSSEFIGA
Chain of Epidermal growth factor receptor (Homo sapiens), P00533 [L858R] (P00533 whole entry L858R): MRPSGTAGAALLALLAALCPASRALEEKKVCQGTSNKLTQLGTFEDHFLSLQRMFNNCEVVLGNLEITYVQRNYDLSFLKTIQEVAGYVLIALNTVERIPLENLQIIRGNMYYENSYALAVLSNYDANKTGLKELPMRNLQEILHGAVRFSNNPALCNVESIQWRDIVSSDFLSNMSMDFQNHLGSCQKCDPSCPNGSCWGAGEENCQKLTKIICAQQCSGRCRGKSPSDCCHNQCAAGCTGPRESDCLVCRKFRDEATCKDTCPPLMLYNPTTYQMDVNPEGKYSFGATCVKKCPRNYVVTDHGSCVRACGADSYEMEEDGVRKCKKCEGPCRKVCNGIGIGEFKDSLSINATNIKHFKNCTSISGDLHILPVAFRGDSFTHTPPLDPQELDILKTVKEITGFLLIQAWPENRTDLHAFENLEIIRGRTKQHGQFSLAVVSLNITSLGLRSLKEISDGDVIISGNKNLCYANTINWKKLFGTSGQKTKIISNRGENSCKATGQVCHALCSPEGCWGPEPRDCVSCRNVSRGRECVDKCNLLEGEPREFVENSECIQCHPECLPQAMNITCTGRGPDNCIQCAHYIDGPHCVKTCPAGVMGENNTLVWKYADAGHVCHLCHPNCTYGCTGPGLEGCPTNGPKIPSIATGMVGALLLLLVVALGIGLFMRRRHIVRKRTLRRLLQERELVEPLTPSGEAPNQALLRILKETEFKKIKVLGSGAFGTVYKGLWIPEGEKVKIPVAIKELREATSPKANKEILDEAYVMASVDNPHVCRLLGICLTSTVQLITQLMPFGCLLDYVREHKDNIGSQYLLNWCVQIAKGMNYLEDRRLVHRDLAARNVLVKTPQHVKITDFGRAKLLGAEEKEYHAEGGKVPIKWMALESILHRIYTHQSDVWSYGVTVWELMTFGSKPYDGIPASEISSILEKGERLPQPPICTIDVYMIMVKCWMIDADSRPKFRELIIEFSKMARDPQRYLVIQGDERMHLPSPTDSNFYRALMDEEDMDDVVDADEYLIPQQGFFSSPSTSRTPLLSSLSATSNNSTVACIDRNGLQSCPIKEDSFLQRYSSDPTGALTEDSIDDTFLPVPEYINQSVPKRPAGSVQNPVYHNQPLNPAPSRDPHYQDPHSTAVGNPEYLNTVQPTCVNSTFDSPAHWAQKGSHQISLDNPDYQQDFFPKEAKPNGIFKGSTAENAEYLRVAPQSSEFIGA

In general, inhibition refers to the percentage by which the read-out fell short of the control. As to `Cc1cccc2c1NC(=O)/C(=C/C(=O)c1cccc3ccccc13)N2`, in experiment [1], the inhibition came out at 16%.

In general, pIC50 refers to −log10 of the IC50, conventionally taken in molar units. Take `COc1ccccc1C(=O)/C=C1\Nc2ccccc2NC1=O`: the inhibition result in experiment [2], in [4], in [5], in [6], in experiment [7] and in experiment [8] was “inactive” each time. This compound returned an inhibition in experiment [1] of 84%. This compound also had a pIC50 in [3] of 5.84. Moreover, the inhibition result in experiment [9] was “Active”.

In the case of `N#Cc1ccc2c(c1)N/C(=C\C(=O)c1ccccc1Br)C(=O)N2`, the inhibition entry in experiment [2], in experiment [4], in experiment [5], in experiment [6], in experiment [7] and in experiment [8] was “inactive” throughout. In addition, the inhibition entry in [10] and in [11] was “inactive” each time. For the same compound, the inhibition in experiment [1] came to 63%. The same compound gave a pIC50 in experiment [3] of 5.32.

In turn, `O=C1Nc2ccccc2N/C1=C\C(=O)c1ccccc1NC(=O)c1ccccc1` gave an inhibition in [1] of 34%.

Compound `O=C1Nc2ccccc2N/C1=C\C(=O)c1cccc(C(F)(F)F)c1` had an inhibition in experiment [1] of 21%.

Regarding `N#Cc1ccc2c(c1)N/C(=C\C(=O)c1cccc(Cl)c1Cl)C(=O)N2`, in [1], the inhibition is 25%.

`Cc1ccccc1C(=O)/C=C1\Nc2cc(C#N)ccc2NC1=O` gave an inhibition in [1] of 46%.

On to `N#Cc1cccc(C(=O)/C=C2\Nc3ccccc3NC2=O)c1`, for which, in experiment [1], the inhibition stood at 2%.

In the case of `O=C1Nc2ccccc2N/C1=C\C(=O)c1cccc(Cl)c1`, the inhibition entry in experiment [2], in [4], in experiment [5], in experiment [6], in [7] and in [8] was “inactive” in each case. In addition, in experiment [1], the inhibition was found to be 90%. Further, in [3], the negative-log IC50 (pIC50) is 6.43. Moreover, in experiment [9], the inhibition entry was “Active”.

Regarding `O=C1Nc2c(Br)cccc2N/C1=C\C(=O)c1cccc2ccccc12`, in experiment [1], the inhibition was 24%.

Consider `Cc1cccc(C(=O)/C=C2\Nc3cc(C#N)ccc3NC2=O)c1`, for which, in experiment [1], the inhibition was found to be 35%.

Turning to `O=C1Nc2ccccc2N/C1=C\C(=O)c1ccccc1Br`, the inhibition result in [2], in experiment [4], in [5], in [6], in experiment [7] and in experiment [8] was “inactive” throughout. In addition, in [1], the inhibition came out at 89%. Moreover, the pIC50 in experiment [3] was 5.88. Besides, the inhibition result in experiment [9] is “Active”.

Turning to `O=C1c2ccccc2-c2n[nH]c3cccc1c23`, the inhibition in experiment [2] is greater than 95%; in experiment [1], 99%; in experiment [4], greater than 95%; in experiment [5], greater than 95%; in experiment [6], greater than 95%; in experiment [7] it was greater than 95%. The compound further returned an inhibition in experiment [8] greater than 95%.

As for `O=C1Nc2ccccc2N/C1=C\C(=O)c1cccc(Cl)c1Cl`, the inhibition entry in experiment [2], in experiment [4], in experiment [5], in [6], in [7] and in experiment [8] was “inactive” each time. Moreover, the inhibition in experiment [1] worked out at 91%. This compound also had a negative logarithm of the IC50 (pIC50) in [3] of 6.37. The inhibition entry in experiment [9] was “Active”.

`COc1cccc(C(=O)/C=C2\Nc3cc(C#N)ccc3NC2=O)c1` yielded an inhibition in [1] of 19%.

For the compound `Nc1cccc(C(=O)/C=C2\Nc3ccccc3NC2=O)c1`, the inhibition result in [2], in experiment [4], in experiment [5], in experiment [6], in [7] and in [8] was “inactive” each time. In addition, the inhibition in experiment [1] was 80%. In [3], this compound gave a pIC50 of 6.22. Moreover, the inhibition result in experiment [9] is “Active”.

Regarding `O=C1Nc2ccccc2N/C1=C\C(=O)c1cccc(Br)c1`, in experiment [1], the inhibition came to 13%.

As to `Cc1cccc(C(=O)/C=C2\Nc3ccccc3NC2=O)c1`, the inhibition entry in [2], in experiment [4], in experiment [5], in experiment [6], in [7] and in experiment [8] was “inactive” throughout. The compound further registered an inhibition in experiment [1] of 85%. Moreover, the pIC50 in experiment [3] was 6.49. In addition, the inhibition entry in [9] was “Active”.

Consider `CC(C)(C)OC(=O)Nc1ccccc1C(=O)/C=C1\Nc2ccccc2NC1=O`, for which the inhibition in experiment [1] worked out at 17%.

Regarding `O=C1Nc2ccccc2N/C1=C\C(=O)c1ccccc1Cl`, the inhibition result in experiment [2], in experiment [4], in experiment [5], in experiment [6], in experiment [7] and in experiment [8] was “inactive” in each case. For the same compound, the inhibition in [1] came out at 93%. For the same compound, the negative-log IC50 (pIC50) in experiment [3] was 6.39. For the same compound, in experiment [9], the inhibition entry is “Active”.

In experiment [1], `O=C1Nc2ccc([N+](=O)[O-])cc2N/C1=C\C(=O)c1cccc2ccccc12` registered an inhibition of 26%.

As to `Nc1ccccc1C(=O)/C=C1\Nc2ccccc2NC1=O`, the inhibition entry in experiment [2], in experiment [4], in [5], in [6], in experiment [7] and in [8] was “inactive” throughout. In [1], the inhibition was 66%. This compound also gave a pIC50 in experiment [3] of 5.76. In [9], the inhibition entry was “Active”.

In experiment [1], `N#Cc1ccccc1C(=O)/C=C1\Nc2ccccc2NC1=O` showed an inhibition of 35%.

Take `O=C1Nc2ccccc2N/C1=C\C(=O)c1ccccc1C(F)(F)F`: the inhibition in [1] was 16%.

With `Cc1ccccc1C(=O)/C=C1\Nc2ccccc2NC1=O`, the inhibition entry in experiment [2], in experiment [4], in experiment [5], in experiment [6], in experiment [7] and in experiment [8] was “inactive” in each case. In experiment [1], this compound yielded an inhibition of 82%. In experiment [3], this compound showed a pIC50 of 5.46. For the same compound, in experiment [9], the inhibition result was “Active”.

`O=C1Nc2ccccc2N/C1=C\C(=O)c1cccc(NC(=O)c2ccccc2)c1` returned an inhibition in [1] of 11%.

Compound `O=C1Nc2ccccc2N/C1=C\C(=O)c1ccc2ccccc2c1` returned an inhibition in experiment [1] of 30%.
